According to ChEMBL document CHEMBL3758104, “Reinvestigating Old Pharmacophores: Are 4-Aminoquinolines and Tetraoxanes Potential Two-Stage Antimalarials?” (J Med Chem, 2016):
Activity calls are given as the source filed them. The calls are words filed in the database; no cut-off is given here.

Assays:
Plasmodium falciparum [1] = assay: Antimalarial activity against chloroquine-susceptible Plasmodium falciparum D6 after 48 hrs by [3H]hypoxanthine incorporation assay; type: functional, organism-based
In short: (§1)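 P. falciparum D6 (Sierra I/UNC clone), W2 (Indochina I clone), TM91C235 (South-East Asian clone) cultured with compound; growth inhibition by [3H]hypoxanthine incorporation (modified Desjardins/Milhous method). Chloroquine, mefloquine, artemisinin as positive controls. IC50 in nM; technical triplicates, curve fits R2 0.96–1.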

[2] = Half life in mouse liver microsomes at 1 uM by LC-MS/MS analysis; type: ADME
Plasmodium berghei [3] = assay: Antimalarial activity against Plasmodium berghei ANKA infected in C57Bl6 mouse at 160 mg/kg/day, po measured on day 3 to 5 by Thompson test; type: functional
[4] = Selectivity index, ratio of IC50 for mouse RAW 264.7 cells to IC50 for chloroquine susceptible Plasmodium falciparum D6; type: toxicity; details: read-out: Ratio IC50
Plasmodium falciparum [5] = assay: Antimalarial activity against chloroquine-resistant Plasmodium falciparum W2 after 48 hrs by [3H]hypoxanthine incorporation assay; type: functional, organism-based; in short: as §1
RAW264.7 = assay: Cytotoxicity against mouse RAW264.7 cells; type: cell-based
Plasmodium berghei [6] = assay: Antimalarial activity against Plasmodium berghei ANKA infected in C57Bl6 mouse assessed as reduction of parasitemia at 160 mg/kg/day, po administered for day 3 to 5 measured on day 6 by Thompson test; type: functional, organism-based
In short: (§2)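 Modified Thompson test: C57Bl6 female mice inoculated intraperitoneally on day 0 with 1×10^6 P. berghei ANKA-infected erythrocytes; compound suspended in 0.5% hydroxyethylcellulose–0.1% Tween 80, given orally once daily on days 3, 4 and 5 post infection. Parasitemia by Giemsa-stained thin tail-blood smears on days 0, 3, 6, 10, 13, 17, 20, 24, 27, 31. Cure = survival without parasitemia to day 31.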

Plasmodium berghei [7] = assay: Antimalarial activity against Plasmodium berghei ANKA infected in C57Bl6 mouse assessed as reduction of parasitemia at 160 mg/kg/day, po administered for day 3 to 5 measured after 10 to 14 days by Thompson test; type: functional, organism-based; in short: as §2
Plasmodium falciparum [8] = assay: Antimalarial activity against mutidrug resistant Plasmodium falciparum TM91C235 after 48 hrs by [3H]hypoxanthine incorporation assay; type: functional, organism-based; in short: as §1
Mus musculus = assay: Toxicity in Plasmodium berghei ANKA infected C57Bl6 mouse at 160 mg/kg/day, po administered for 3 days measured 2 times a day for 31 days; type: organism-based; details: in vivo, 744 h
[9] = Half life in human liver microsomes at 1 uM by LC-MS/MS analysis; type: ADME
Plasmodium berghei [10] = assay: Antimalarial activity against sporozoite stage of Plasmodium berghei infected in human Huh7 cells assessed as remaining parasite infection at 5 uM pre-incubated for 24 hrs followed by parasite infection measured after 48 hrs by bioluminescence assay; details: Huh-7
HepG2 = assay: Cytotoxicity against human HepG2 cells after 48 hrs by MTT assay; type: cell-based; details: HepG2, 48 h
Plasmodium berghei [11] = assay: Antimalarial activity against sporozoite stage of Plasmodium berghei infected in human Huh7 cells assessed as inhibition of parasite infection pre-incubated for 24 hrs followed by parasite infection measured after 48 hrs by bioluminescence assay; type: functional, organism-based; details: Huh-7
[12] = Selectivity index, ratio of IC50 for human HepG2 cells to IC50 for chloroquine susceptible Plasmodium falciparum D6; type: toxicity, cell-based; details: read-out: Ratio IC50
[13] = Inhibition of beta hematin formation measured as hemin equivalent after 18 hrs; type: physicochemical
In short: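 Hemin (16 mM in DMSO) mixed with compound at 0.125–5 mol equiv to hemin, plus water and 8 M acetate buffer pH 5.2, 25% DMSO final. Incubated 18 h at 37 °C. Pellet washed with DMSO, dissolved in 0.1 M NaOH, absorbance read at 405 nm (corrected at 670 nm) against a hemin calibration.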

Plasmodium falciparum [14] = assay: Antimalarial activity against 4th to 5th gametocyte stage of Plasmodium falciparum 3D7elo1-pfs16-CBG99 assessed as inhibition of gametocyte viability by luciferase reporter gene assay; type: functional, organism-based
In short: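 Stage IV–V gametocytes of luciferase-expressing 3D7elo1-pfs16-CBG99 strain (CBG99 under pfs16 promoter); luciferase activity as viability read-out. Viability = 100×(treated−blank)/(untreated−blank), blank = 100 nM epoxomicin-treated sample. Epoxomicin and dihydroartemisinin as positive controls. IC50 from nonlinear regression of dose–response; mean of three experiments in duplicate.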

Plasmodium berghei [15] = assay: Antimalarial activity against Plasmodium berghei ANKA infected in C57Bl6 mouse at 40 mg/kg/day, po on days 3 to 5 by Thompson test; type: functional
Plasmodium berghei [16] = assay: Antimalarial activity against Plasmodium berghei ANKA infected in po dosed C57Bl6 mouse administered on day 3 to 5 by Thompson test; type: functional; in short: as §2
Plasmodium berghei [17] = assay: Antimalarial activity against sporozoite stage of Plasmodium […] infected in human HepG2 cells; type: functional, organism-based
Plasmodium berghei [18] = assay: Antimalarial activity against Plasmodium berghei ANKA infected in C57Bl6 mouse at 80 mg/kg/day, po measured on day 3 to 5 by Thompson test; type: functional

Work on `CC(CNCCC12CC3CC(CC(C3)C1)C2)Nc1ccnc2cc(Cl)ccc12` (stereo unspecified) yielded an IC50 (Plasmodium falciparum [1]) of 0.001 µM, a half-life at 1 µM [2] of 60 min and an MST (Plasmodium berghei [3]) of 27.6 days. For the same molecule, the selectivity ratio [4] was 2910, the IC50 (Plasmodium falciparum [5]) was 0.004 µM and the IC50 (RAW264.7) was 2.91 µM. The Activity (Plasmodium berghei [6]) was “Active”, the Activity (Plasmodium berghei [7]) was “inactive” and the IC50 (Plasmodium falciparum [8]) was 0.001 µM. For the same molecule, the Activity (Mus musculus) was “Non-toxic” and the half-life at 1 µM [9] was 57 min.

Molecule `CC(CCNCCC12CC3CC(CC(C3)C1)C2)Nc1c(F)cnc2cc(Cl)ccc12` (stereo unspecified) has an IC50 (Plasmodium falciparum [1]) of 0.143 µM, a % infection at 5 µM (Plasmodium berghei [10]) of 3% and an IC50 (HepG2) of 3.21 µM. For the same molecule, the IC50 (Plasmodium falciparum [5]) was 0.203 µM, the IC50 (Plasmodium berghei [11]) was 1 µM and the selectivity ratio [12] was 22. The IC50 (Plasmodium falciparum [8]) was 0.171 µM.

`CC(CCCNCC12CC3CC(CC(C3)C1)C2)Nc1c(F)cnc2cc(Cl)ccc12` (stereo unspecified) gave an IC50 (Plasmodium falciparum [1]) of 0.198 µM, an IC50 (HepG2) of 3.55 µM and an IC50 (Plasmodium falciparum [5]) of 0.488 µM. It also gave a selectivity ratio [12] of 18 and an IC50 (Plasmodium falciparum [8]) of 0.342 µM.

`CC(NCCCCNc1ccnc2cc(Cl)ccc12)C12CC3CC(CC(C3)C1)C2` (stereo unspecified) showed an IC50 (Plasmodium falciparum [1]) of 0.007 µM, an IC50 (HepG2) of 3.09 µM and an IC50 (Plasmodium falciparum [5]) of 0.025 µM. The selectivity ratio [12] was 441 and the IC50 (Plasmodium falciparum [8]) was 0.019 µM.

`CCN(CC)CCCC(C)Nc1c(F)cnc2cc(Cl)ccc12` (stereo unspecified) showed a % infection at 5 µM (Plasmodium berghei [10]) of 35%, an MST (Plasmodium berghei [3]) of 16.8 days and an IC50 [13] of 1.07 equiv. For the same molecule, the IC50 (Plasmodium berghei [11]) was 1 µM and the Activity (Mus musculus) was “Non-toxic”.

`C[C@H]1[C@@H](O)O[C@@H]2O[C@@]3(C)CC[C@H]4[C@H](C)CC[C@@H]1[C@@]24OO3` [ARTENIMOL] showed an IC50 (Plasmodium falciparum [14]) of 0.44 µM.

With `COC(=O)CCC(C)[C@H]1CC[C@H]2[C@@H]3[C@H](OC(C)=O)C[C@@H]4CC5(CC[C@]4(C)[C@H]3C[C@H](OC(C)=O)[C@]12C)OOC1(CCCCC1)OO5` (stereo partly specified) the % infection at 5 µM (Plasmodium berghei [10]) was 31% and the IC50 (Plasmodium berghei [11]) was less than 1 µM.

With `Clc1ccc2c(NCCNCC34CC5CC(CC(C5)C3)C4)ccnc2c1` the MST (Plasmodium berghei [15]) was greater than 21.4 days, the Activity (Plasmodium berghei [6]) was “Active” and the Activity (Plasmodium berghei [7]) was “inactive”. The MAC (Plasmodium berghei [16]) was 40 mg/kg/day and the Activity (Mus musculus) was “Non-toxic”.

`CC(CCCNc1ccnc2cc(Cl)ccc12)NCC12CC3CC(CC(C3)C1)C2` (stereo unspecified) showed an IC50 (Plasmodium falciparum [1]) of 0.051 µM, an IC50 (HepG2) of 1.61 µM and an IC50 (Plasmodium falciparum [5]) of 0.282 µM. The selectivity ratio [12] was 32 and the IC50 (Plasmodium falciparum [8]) was 0.165 µM.

Work on `CC(CCNCCC12CC3CC(CC(C3)C1)C2)Nc1ccnc2ccccc12` (stereo unspecified) yielded an IC50 (Plasmodium falciparum [1]) of 0.007 µM, an IC50 (HepG2) of 1.59 µM and an IC50 (Plasmodium falciparum [5]) of 0.126 µM. For the same molecule, the selectivity ratio [12] was 227 and the IC50 (Plasmodium falciparum [8]) was 0.102 µM.

With `Fc1ccc2c(CNCCCNc3ccnc4cc(Cl)ccc34)csc2c1` the MST (Plasmodium berghei [3]) was 26.4 days and the Activity (Mus musculus) was “Non-toxic”.

Molecule `CC(CCCNCCC12CC3CC(CC(C3)C1)C2)Nc1ccnc2ccccc12` (stereo unspecified) has an IC50 (Plasmodium falciparum [1]) of 0.012 µM, an IC50 (HepG2) of 1.59 µM and an IC50 (Plasmodium falciparum [5]) of 0.393 µM. The selectivity ratio [12] was 133 and the IC50 (Plasmodium falciparum [8]) was 0.286 µM.

For `CC(CCNCCC12CC3CC(CC(C3)C1)C2)Nc1ccnc2cc(Cl)ccc12` (stereo unspecified), the IC50 (Plasmodium falciparum [1]) was 0.013 µM, the half-life at 1 µM [2] was 60 min and the % infection at 5 µM (Plasmodium berghei [10]) was 8%. The IC50 (HepG2) was 24.3 µM, the IC50 (Plasmodium falciparum [5]) was 0.013 µM and the IC50 (Plasmodium berghei [11]) was 2.5 µM. The selectivity ratio [12] was 1870, the IC50 (Plasmodium falciparum [8]) was 0.013 µM and the half-life at 1 µM [9] was 60 min.

`C[C@H]1[C@H](N2CCS(=O)(=O)CC2)O[C@@H]2O[C@@]3(C)CC[C@H]4[C@H](C)CC[C@@H]1[C@@]24OO3` [ARTEMIFONE] showed an IC50 (Plasmodium berghei [17]) of 0.04 µM.

With `CCN(CC)CCCC(C)Nc1ccnc2cc(Cl)ccc12` (stereo unspecified) [CHLOROQUINE] the MST (Plasmodium berghei [18]) was 25.6 days, the IC50 (Plasmodium berghei [17]) was 9 µM and the MST (Plasmodium berghei [3]) was greater than 31 days.

Work on `CC(NCCCNc1ccnc2cc(Cl)ccc12)C12CC3CC(CC(C3)C1)C2` (stereo unspecified) yielded an IC50 (Plasmodium falciparum [1]) of 0.004 µM, a half-life at 1 µM [2] of 11 min and an IC50 (Plasmodium falciparum [5]) of 0.022 µM. For the same molecule, the IC50 (RAW264.7) was 3.16 µM, the selectivity ratio [12] was 790 and the IC50 (Plasmodium falciparum [8]) was 0.015 µM. It also gave a half-life at 1 µM [9] of 16 min.

For `Fc1ccc2scc(CNCCCCNc3ccnc4cc(Cl)ccc34)c2c1`, the MST (Plasmodium berghei [18]) was 30.2 days, the MST (Plasmodium berghei [3]) was 30 days and the Activity (Mus musculus) was “Non-toxic”.
